EBI2 block: EBI2 receptor antagonists, beta-arrestin recruitment, primary screen, cell-based, luminescence, 7a,25-OHC stimulation, uHTS; 7a,25-OHC stimulated; 360,000 tested, 0.81% active; AID 651636, 2012; inhibition, % at 5 µM; G-protein coupled receptor 183 (Homo sapiens), P32249; in the data active = inhibition above about 38%;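 also: enzyme fragment complementation signal reports receptor beta-arrestin coupling in cells; 0% = agonist plus DMSO wells and 100% = wells without agonist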
Target sequence (P32249 whole entry, looked up, the tested form may be a part): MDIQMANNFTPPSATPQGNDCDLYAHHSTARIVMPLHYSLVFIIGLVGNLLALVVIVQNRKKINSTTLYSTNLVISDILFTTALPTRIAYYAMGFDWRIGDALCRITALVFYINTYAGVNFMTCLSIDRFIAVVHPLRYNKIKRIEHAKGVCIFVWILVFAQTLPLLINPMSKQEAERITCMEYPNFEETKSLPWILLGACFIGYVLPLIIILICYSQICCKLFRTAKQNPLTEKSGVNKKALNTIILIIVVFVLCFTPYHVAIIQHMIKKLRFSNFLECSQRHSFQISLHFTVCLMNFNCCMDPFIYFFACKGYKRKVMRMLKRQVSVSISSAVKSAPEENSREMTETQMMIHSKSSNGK
MPTP block: mitochondrial permeability transition pore inhibitors, primary screen, biochemical, isolated mouse mitochondria, absorbance; Ca2+ swelling absorbance, 30 min; inhibition, % at 10 µM; AID 602449, 2012; 360,000 tested, 1.4% active;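 active = inhibition of 50% or more, scaled per plate between neutral and stimulator controls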;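 also: 0% = DMSO wells given calcium and 100% = 1 mM EGTA wells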
GRIN3A LBD mod: binders of NR3A ligand-binding domain, primary screen, biophysical, differential scanning fluorimetry, uHTS; NR3A LBD differential scanning fluorimetry, Tm shift; 0% = protein alone, 100% = glycine-bound protein; Tm shift relative to glycine control, % at 25 µM; 340,000 tested, 2.5% active; AID 1259313, 2017;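 active = melting temperature shift of at least 10% of the positive control shift, at one fixed dose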
SENP1 inh: human SENP1 catalytic domain inhibitors, primary screen, biochemical, FRET, uHTS. AID 624204, 2012. 360,000 tested, 0.21% active. Sentrin-specific protease 1 (Homo sapiens), Q9P0U3. recombinant SENP1 catalytic domain, CyPet-SUMO1-YPet FRET cleavage. inhibition, % at 10 µM;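 active = inhibition at least 30% at 10 µM, raw YFP signal under a set limit, fluorescence ratio 0.5 to 1.5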;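 also: 0% = enzyme with DMSO and 100% = no enzyme wells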
Target sequence (Q9P0U3 419-644 limits assumed): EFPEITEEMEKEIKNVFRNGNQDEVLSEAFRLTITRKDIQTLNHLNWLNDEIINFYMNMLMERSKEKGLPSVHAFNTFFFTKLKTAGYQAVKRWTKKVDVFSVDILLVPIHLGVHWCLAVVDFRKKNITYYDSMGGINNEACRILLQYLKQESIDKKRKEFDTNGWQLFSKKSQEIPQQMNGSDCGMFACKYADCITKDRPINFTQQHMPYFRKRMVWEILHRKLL
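Material – human SENP1 catalytic domain · Input – SENP1 enzyme, 20 pM final · Compound dosing – single concentration of 10 µM compound, 0.5% DMSO final · Timing – enzyme reaction for 50 min at room temperature, dark · Measured by – FRET fluorescence in CFP and YFP emission channels · Control set – no-enzyme wells low, DMSO-plus-enzyme wells high control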
Active calls of the source: *. An excerpt weighted towards active compounds, which were near 4.4% of everything screened.

CN(Cc1c(C(=O)N/N=C/c2cccs2)nnn1-c1nonc1N)c1ccccc1 was read as EBI2 block -9, MPTP block 4, GRIN3A LBD mod 16* and SENP1 inh -1.
O=[N+]([O-])c1ccc2c(c1)/C(=N\O)c1ccccc1-2 was read as EBI2 block 4, MPTP block 8, GRIN3A LBD mod -3 and SENP1 inh 0.
`CCOc1ccc(/C=C2\SC(=S)NC2=O)cc1OC` gave EBI2 block 5, MPTP block 0, GRIN3A LBD mod -4 and SENP1 inh -12.
Cc1cc(C)cc(-n2nnnc2SCC(=O)Nc2nc(-c3ccc(F)cc3)cs2)c1 was read as EBI2 block 17, MPTP block 19 and SENP1 inh 0.
For CCC(=O)Nc1nnc(SCC(=O)Nc2ccc3c(c2)OCO3)s1 the results were EBI2 block -9, MPTP block 0, GRIN3A LBD mod 28* and SENP1 inh 3.
`COc1ccc(/C=C/c2ccc(=O)n(Cc3ccccc3)n2)cc1` gave EBI2 block -1, MPTP block -2, GRIN3A LBD mod 15* and SENP1 inh -13.
COc1ccc(OC)c(S(=O)(=O)Nc2ccc(C(C)=O)cc2)c1 was read as EBI2 block -7, MPTP block 0, GRIN3A LBD mod 11* and SENP1 inh 1.
CSc1ccc(CN(C)C(=O)C(Cc2ccccc2)NC(=O)c2ccccc2)cc1 (stereo not drawn) was read as EBI2 block -11, MPTP block 0, GRIN3A LBD mod 14* and SENP1 inh 1.
`CC(=O)Nc1sc(N/N=C\c2cccc(Cl)c2)nc1-c1cccs1` gave EBI2 block 3, MPTP block -6, GRIN3A LBD mod 14* and SENP1 inh -18.
OCC[C@@H]1C[C@@H](O)[C@H](O)[C@@]2(CCCCO2)O1 was read as EBI2 block -20, MPTP block 0, GRIN3A LBD mod -1 and SENP1 inh 2.
CN(C)Cc1ccc(CNC(=O)c2ccc(Cl)c(S(=O)(=O)NC3CC3)c2)cc1 was read as EBI2 block -2, MPTP block 0, GRIN3A LBD mod 2 and SENP1 inh -1.
Screening COc1cc(NC(=O)C2CC(=O)N(Cc3ccco3)C2)cc(OC)c1 (stereo not drawn) returned EBI2 block 8, MPTP block -1, GRIN3A LBD mod 2 and SENP1 inh 0.
Screening O=C(OCc1cc2ccccc2[nH]c1=O)c1cccc([N+](=O)[O-])c1 returned EBI2 block -1, MPTP block 2, GRIN3A LBD mod 2 and SENP1 inh 1.
For N#CC(=C1C=CC(=NO)C(Cl)=C1)c1ccccc1 the results were EBI2 block 15, MPTP block 2 and SENP1 inh -2.
COC(=O)[C@H](CCSC)NC(=O)Cn1cnc(C(=O)Nc2ccc(C)c(C)c2)n1 was read as EBI2 block -3, MPTP block 0, GRIN3A LBD mod 13* and SENP1 inh 2.
Screening CCOc1ccc(NC(=O)Nc2nc3ccc(S(C)(=O)=O)cc3s2)cc1 returned EBI2 block 0, MPTP block 13, GRIN3A LBD mod 30* and SENP1 inh 1.
`CCC(=O)Nc1ccc(NC(=O)c2ccc3ccccc3c2)cc1` gave EBI2 block 8, MPTP block 2, GRIN3A LBD mod 10* and SENP1 inh -2.
`CCOc1ccc(Br)cc1S(=O)(=O)Nc1ccc(Cl)c(S(=O)(=O)N(C)C)c1` gave EBI2 block -13, MPTP block 14, GRIN3A LBD mod 0 and SENP1 inh 4.
`O=[N+]([O-])c1ccc2nc(-c3ccncc3)[nH]c2c1` gave EBI2 block -9, MPTP block 3, GRIN3A LBD mod 1 and SENP1 inh -1.
CC(=O)N1CCN(C(=O)c2ccc(NS(=O)(=O)c3cc(C)ccc3C)cc2)CC1 was read as EBI2 block -5, MPTP block -1, GRIN3A LBD mod -3 and SENP1 inh 0.
Screening O=C(Nc1ccc(-c2nc3cccnc3s2)cc1)c1ccco1 returned EBI2 block 1, MPTP block 0, GRIN3A LBD mod 12* and SENP1 inh -44.
`O=C(Nc1ccc(F)cc1)Nc1ccc(NC(=O)c2ccccc2O)cc1` gave EBI2 block -3, MPTP block 9, GRIN3A LBD mod 32* and SENP1 inh 4.
Screening Cc1ccc(NC(=O)c2ccc(NS(=O)(=O)c3cccc4cccnc34)cc2)cc1 returned EBI2 block 40, MPTP block 2, GRIN3A LBD mod 28* and SENP1 inh 0.
`CC(=O)Nc1ccc(NC(=O)CCCc2c[nH]c3ccccc23)cc1` gave EBI2 block 4, MPTP block -1, GRIN3A LBD mod -6 and SENP1 inh -3.
CN(C)CCCN(C(=O)CCOc1ccccc1)c1nc2c(F)cccc2s1 was read as EBI2 block 48*, MPTP block -1, GRIN3A LBD mod 0 and SENP1 inh 0.
For CCN(CC)CCCN1CC(O)=C(c2nc3ccccc3s2)C1=N the results were EBI2 block -10, MPTP block 0, GRIN3A LBD mod 18* and SENP1 inh -4.
`O=C1NC(Cc2ccccc2)c2nc3ccc(Cl)cc3c(=O)n2-c2cc3ccccc3cc21` (stereo not drawn) gave EBI2 block 36, MPTP block -2 and SENP1 inh -3.
CCOc1ccccc1Nc1ccnc2cc(Cl)ccc12 was read as EBI2 block 19, MPTP block 4, GRIN3A LBD mod 228* and SENP1 inh -2.
CCOc1ccc(/C=C2\SC(N3CCc4ccccc4C3)=NC2=O)cc1 was read as EBI2 block 65*, MPTP block 8, GRIN3A LBD mod -11 and SENP1 inh -4.
Screening C/C(=N\NC(=O)CSCc1ccccc1Br)c1cccc([N+](=O)[O-])c1 returned EBI2 block -3, MPTP block 6, GRIN3A LBD mod 22* and SENP1 inh -1.
`Cc1nc(SCc2nc3ccccc3[nH]2)c2oc3ccccc3c2n1` gave EBI2 block 24, MPTP block 0, GRIN3A LBD mod -6 and SENP1 inh -3.
CCCCOC(=O)c1nc(Cl)c(Cl)c(N)c1Cl was read as EBI2 block 2, MPTP block 0, GRIN3A LBD mod 13* and SENP1 inh 0.
For COc1ccc(C(=O)CCC(=O)N2CCN(c3cccc(Cl)c3)CC2)cc1 the results were EBI2 block 5, MPTP block -2, GRIN3A LBD mod 2 and SENP1 inh 1.
